The MIC is the least concentration at which growth counts as inhibited. As a reminder, the GI50 is the concentration at which growth is held to half of that of the control.

≈ marks a conversion by molar mass, not a printed value. Where “and” joins values, the source holds several entries; their conditions need not be identical. Identical values can stand only once. Calls of active or inactive are those of the source. The rule behind the calls is not given here. A value given as a limit tells only on which side of the number the result lay.

Data set [1] has as its system Staphylococcus aureus. As to the kind of experiment: Antimicrobial activity against methicillin-sensitive Staphylococcus aureus ATCC 29213 after 18 to 20 hrs by microbroth dilution technique. Type of data set: functional. In outline:
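MIC taken as the lowest concentration that prevents visible bacterial growth of MSSA 29213, reported in μg/mL.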

Data set [2] deals with Staphylococcus aureus. As to the kind of experiment: Antimicrobial activity against methicillin-resistant Staphylococcus aureus 7425 after 18 to 20 hrs by microbroth dilution technique. It is filed as functional. In outline: (§1)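 Broth microdilution MIC, taken as the lowest concentration preventing visible growth. MRSA 33591 was the reference strain and the others were clinical MRSA isolates. Vancomycin was tested alongside as comparator. Values are reported in μg/mL and μM.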

The test system of data set [3] is Staphylococcus aureus. In words: Antimicrobial activity against methicillin-sensitive Staphylococcus aureus ATCC 29213 assessed as growth inhibition at 8 times MIC measured over 3 hrs in presence of thiourea. It is filed as functional, organism-based.
Data set [4] deals with Staphylococcus aureus. In words: Antimicrobial activity against methicillin-resistant Staphylococcus aureus E151 after 18 to 20 hrs by microbroth dilution technique. Type of data set: functional. In outline: as §1
Data set [5] has as its system Staphylococcus aureus. As to the kind of experiment: Antimicrobial activity against Staphylococcus aureus assessed as extracellular H2O2 generation at 2 ug/ml measured after 60 mins by Amplex Red-based fluorescence assay. It is filed as functional, organism-based. The gist of the method: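 S. aureus cells were exposed to compound for 60 min, and H2O2 released into the medium was quantified by Amplex Red fluorescence as a surrogate marker for intracellular ROS. Untreated bacteria served as the control.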

For data set [6], the system named is Staphylococcus aureus. In words: Antimicrobial activity against methicillin-resistant Staphylococcus aureus B853 after 18 to 20 hrs by microbroth dilution technique. Type of data set: functional. The gist of the method: as §1
In general terms: Broth dilution looks for growth in wells or tubes with falling amounts of substance.

Data set [7] has as its system Staphylococcus aureus. As to the kind of experiment: Antimicrobial activity against methicillin-resistant Staphylococcus aureus B21838 after 18 to 20 hrs by microbroth dilution technique. Type of data set: functional. In outline:
as §1

Data set [8] can be described thus: Selectivity index, ratio of GI50 for human A549 cells to MIC for methicillin-resistant Staphylococcus aureus 33591.
Data set [9] is described as follows: Superoxide generation in buffer at pH 7.4 at 25 uM measured at 1 min interval for 4 mins by luminol-based chemiluminescence assay in presence of DT-diaphorase. In outline: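 Superoxide from compound plus NQO1 (DT-diaphorase) was followed as a time course by luminol chemiluminescence. The control was compound alone in pH 7.4 buffer.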
Data set [10] deals with Staphylococcus aureus. As to the kind of experiment: Antimicrobial activity against methicillin-resistant Staphylococcus aureus 33591 after 18 to 20 hrs by microbroth dilution technique. It is filed as functional. The gist of the method:
as §1

In data set [11] the test system is Staphylococcus aureus. In words: Antimicrobial activity against methicillin-resistant Staphylococcus aureus 7386 after 18 to 20 hrs by microbroth dilution technique. It is filed as functional. In outline:
as §1

Data set [12] concerns Staphylococcus aureus. In words: Induction of DNA damage in methicillin-sensitive Staphylococcus aureus ATCC 29213 assessed as upregulation of RecA expression at 6.7 times MIC measured after 120 mins by PCR analysis. It is filed as functional, organism-based.
Data set [13] can be described thus: Superoxide generation in buffer at pH 7.4 assessed as formation of 2-OH-E+ at 200 to 500 ug/ml measured after 10 mins by dihydroethidium assay in presence of DT-diaphorase. The gist of the method:
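Compound was incubated with NQO1 (DT-diaphorase). The DHE-derived products 2-OH-E+ (superoxide-specific) and E+ (nonspecific oxidation) were separated and quantified by HPLC. The control was compound in pH 7.4 buffer without enzyme.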

The subject of data set [14] is Staphylococcus aureus. In words: Antimicrobial activity against methicillin-resistant Staphylococcus aureus B19506 after 18 to 20 hrs by microbroth dilution technique. It is filed as functional. In outline: as §1
In data set [15] the test system is Staphylococcus aureus. In words: Antimicrobial activity against methicillin-sensitive Staphylococcus aureus ATCC 29213 assessed as intracellular oxidative species generation at 0.5 ug/ml measured after 1 hr by dichlorofluorescein-diacetate fluorescence assay. It is filed as functional, organism-based.
A short description of data set [16]: Cytotoxicity against human A549 cells after 72 hrs by MTT assay. Type of data set: cell-based. (In general: Tetrazolium dyes change colour on reduction, which living cells bring about.)
Data set [17] in a line: H2O2 generation in buffer at pH 7.4 at 2 ug/ml measured after 5 mins by Amplex Red-based fluorescence assay in presence of DT-diaphorase.
Data set [18] concerns Staphylococcus aureus. In words: Antimicrobial activity against methicillin-resistant Staphylococcus aureus E288 after 18 to 20 hrs by microbroth dilution technique. Type of data set: functional. In outline: as §1
Data set [19] deals with Staphylococcus aureus. In words: Antimicrobial activity against methicillin-resistant Staphylococcus aureus K-1 after 18 to 20 hrs by microbroth dilution technique. It is filed as functional. The gist of the method: as §1
The test system of data set [20] is Staphylococcus aureus. In words: Antimicrobial activity against Staphylococcus aureus assessed as intracellular superoxide generation measured as formation of 2-OH-E+ measured after 1 hr by dihydroethidium assay. It is filed as functional, organism-based. The gist of the method: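 Intact S. aureus cells were incubated with DHE across a range of compound concentrations. Products were 2-hydroxyethidium (2-OH-E+), which is superoxide-specific, and ethidium (E+), which comes from nonspecific oxidation. Untreated bacteria served as the control.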

Data set [21] deals with Staphylococcus aureus. In words: Antimicrobial activity against methicillin-resistant Staphylococcus aureus 7419 after 18 to 20 hrs by microbroth dilution technique. It is filed as functional. The gist of the method: as §1
In data set [22] the test system is Staphylococcus aureus. As to the kind of experiment: Antimicrobial activity against methicillin-resistant Staphylococcus aureus B0085 after 18 to 20 hrs by microbroth dilution technique. It is filed as functional. The gist of the method:
as §1

Data set [23] has as its system Staphylococcus aureus. In words: Antimicrobial activity against methicillin-resistant Staphylococcus aureus E9902 after 18 to 20 hrs by microbroth dilution technique. It is filed as functional. In outline: as §1

Turning to `COc1cc(Cn2c3c(c4ccccc4c2=O)C(=O)c2ccccc2C3=O)cc(OC)c1OC`, in data set [1], the MIC was found to be 8 µg/mL (≈ 17.6 µM).
Regarding `O=C1c2ccccc2C(=O)c2c1c1ccccc1c(=O)n2Cc1ccc(Cl)cc1`, in data set [1], the minimum inhibitory concentration (MIC) is greater than 32 µg/mL.
Consider `CN[C@H](CC(C)C)C(=O)N[C@H]1C(=O)N[C@@H](CC(N)=O)C(=O)N[C@H]2C(=O)N[C@H]3C(=O)N[C@H](C(=O)N[C@H](C(=O)O)c4cc(O)cc(O)c4-c4cc3ccc4O)[C@H](O)c3ccc(c(Cl)c3)Oc3cc2cc(c3O[C@@H]2O[C@H](CO)[C@@H](O)[C@H](O)[C@H]2O[C@H]2C[C@](C)(N)[C@H](O)[C@H](C)O2)Oc2ccc(cc2Cl)[C@H]1O` [VANCOMYCIN], for which, in data set [2], the MIC stood at 0.12 µg/mL (≈ 0.0828 µM).
`O=C1c2ccccc2C(=O)c2c1c1ccccc1c(=O)n2Cc1ccccc1`: the MIC in data set [1] was greater than 32 µg/mL.
The same measure, in the same setting: then `CCCn1c2c(c3ccccc3c1=O)C(=O)c1ccccc1C2=O`, with greater than 32 µg/mL.
For the compound `C[C@@H]1O[C@@H]1P(=O)(O)O` [FOSFOMYCIN], in [1], the MIC was 8 µg/mL (≈ 57.9 µM).
In the case of `NC[C@H]1O[C@H](O[C@H]2[C@H](O)[C@@H](O[C@H]3O[C@H](CO)[C@@H](O)[C@H](N)[C@H]3O)[C@H](N)C[C@@H]2N)[C@H](N)C[C@@H]1O` [TOBRAMYCIN], it took 1 µg/mL (≈ 2.14 µM) to inhibit growth in data set [1] (MIC).
`O=C1c2ccccc2C(=O)c2c1c1ccccc1c(=O)n2Cc1ccc(C(F)(F)F)cc1` yielded a minimum inhibitory concentration (MIC) in [1] greater than 32 µg/mL.
Take `CCn1c2c(c3ccccc3c1=O)C(=O)c1ccccc1C2=O`: in data set [1], the MIC is greater than 32 µg/mL.
Turning to `Cn1c2c(c3ccccc3c1=O)C(=O)c1ccccc1C2=O`, inhibition of growth in [1] (MIC) required 1 µg/mL (≈ 3.46 µM).
In data set [1], `COc1ccc(Cn2c3c(c4ccccc4c2=O)C(=O)c2ccccc2C3=O)cc1` yielded a minimum inhibitory concentration (MIC) of 32 µg/mL (≈ 80.9 µM).
In data set [1], `O=C1c2ccccc2C(=O)c2c1c1ccccc1c(=O)n2C1CCCCC1` yielded an MIC greater than 32 µg/mL.
The compound `O=C1c2ccccc2C(=O)c2c1c1ccccc1c(=O)n2Cc1ccccc1C(F)(F)F` showed an MIC in [1] greater than 32 µg/mL.
On the same count and under the same terms, under `C=CCn1c2c(c3ccccc3c1=O)C(=O)c1ccccc1C2=O` stands greater than 32 µg/mL.
Take `C#CCn1c2c(c3ccccc3c1=O)C(=O)c1ccccc1C2=O`: the “growth inhibition (GI)” value in data set [3] was “inactive”. The MIC in data set [2] was 0.12 µg/mL and 0.38 µM; in data set [4] it was 0.5 µg/mL and 1.6 µM; in data set [6] it was 1 µg/mL and 3.19 µM; in data set [7] it was 0.5 µg/mL and 1.6 µM; in data set [10], 0.5 µg/mL and 1.6 µM; in data set [11], 1 µg/mL and 3.19 µM. Further, the MIC in data set [1] is 0.5 µg/mL (≈ 1.6 µM); in data set [14], 0.06 µg/mL and 0.19 µM; in [18], 0.5 µg/mL and 1.6 µM; in [19], 0.25 µg/mL and 0.8 µM; in data set [21], 0.12 µg/mL and 0.38 µM; in [22] it was 0.5 µg/mL and 1.6 µM. Further, the MIC in [23] was 0.5 µg/mL and 1.6 µM. Also, the result in data set [5], in [9], in [12], in [13], in data set [15] and in [17] was Active. In addition, in [8], the “Selectivity Index” value was greater than 5. In data set [16], the GI50 at 72 h was 8.6 µM. In data set [20], the Activity entry is “Dose-dependent effect”.
In the case of `O=C1c2ccccc2C(=O)c2c1c1ccccc1c(=O)n2Cc1ccc([N+](=O)[O-])cc1`, the MIC in data set [1] was found to be 8 µg/mL (≈ 19.5 µM).
Take `COC(=O)Cn1c2c(c3ccccc3c1=O)C(=O)c1ccccc1C2=O`: the MIC in data set [1] is greater than 32 µg/mL.

(Values after ChEMBL document CHEMBL3352225, “Bioreductively Activated Reactive Oxygen Species (ROS) Generators as MRSA Inhibitors” (ACS Med Chem Lett, 2014).)
